In the library only some 2% were active in any assay of this set; here they are far more common.
NTR1 ag = activates human neurotensin receptor 1. P30989. NTR1-U2OS beta-arrestin-GFP spot imaging, agonist mode. activation, % at 20 µM. 330,000 compounds, 0.17% hits;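 active = activation at or above 40% of the spot to cytoplasm intensity ratio, with at least 20 cells analyzed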
Target sequence (P30989 whole entry, looked up): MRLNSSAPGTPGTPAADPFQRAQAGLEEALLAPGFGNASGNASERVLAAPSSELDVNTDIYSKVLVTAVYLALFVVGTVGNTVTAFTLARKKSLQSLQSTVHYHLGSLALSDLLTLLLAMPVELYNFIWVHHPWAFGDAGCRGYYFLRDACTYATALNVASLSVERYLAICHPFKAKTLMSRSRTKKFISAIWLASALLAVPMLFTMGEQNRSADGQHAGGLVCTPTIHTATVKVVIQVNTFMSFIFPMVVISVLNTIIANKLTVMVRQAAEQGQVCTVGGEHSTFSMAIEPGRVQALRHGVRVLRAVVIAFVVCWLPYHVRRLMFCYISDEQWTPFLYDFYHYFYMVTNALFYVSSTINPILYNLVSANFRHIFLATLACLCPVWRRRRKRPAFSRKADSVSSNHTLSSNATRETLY
PKA-R1A activ = PKA-R1A complex activation; activation, % at 11.4 µM; PKA-R1A dissociation, Cy5-IP20 fluorescence polarization; scaled: DMSO 0%, 113 µM cGMP 100%; 340,000 compounds, 0.083% hits; AID 504707;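 active = percent activation above the mean of all tested compounds plus 3 SD, cut at about 19% in these data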;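 also: higher means more PKAc released from R1A so a rise in polarization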
CAL PDZ FP-1 = inhibitors of human CAL PDZ peptide binding | AID 504414 | inhibition, % at 20 µM | Q9HD26 | 330,000 compounds, 0.02% hits | purified CAL PDZ, TMR-peptide fluorescence polarization, 1 h;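 active = highest replicate inhibition of at least 40%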
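Material: tagged CAL PDZ protein CerCALP, purified; buffer or medium: sodium phosphate/NaCl buffer pH 7.4 with TCEP, IgG, Thesit; also added: fluorescent TMR peptide probe; schedule: 1 h incubation at room temperature before polarization reading; technique: fluorescence polarization from S- and P-plane intensities, G-factor corrected; control set: unlabelled peptide and DMSO controls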
CAL PDZ FP-2 = inhibitors of human CAL PDZ peptide binding; purified CAL PDZ, TMR-peptide fluorescence polarization, 1 h; inhibition, % at 24.9 µM; 300,000 compounds, 0.92% hits; AID 602252;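 active = mean inhibition of at least 30% with at least half of replicates also reaching 30%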
dFosB act-1 = activators of mouse delta FosB homodimer. P13346. 340,000 compounds, 0.99% hits. purified delta FosB, TAMRA-CDK5 oligo fluorescence polarization; percent of positive-control signal above neutral wells. activation, % at 25 µM. AID 493131;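 active = mean activation above about 17%, with every replicate also reaching it, limit read from the data, passing the limit was not always enough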
PKA-R2B act = PKA-R2B complex activation | 340,000 compounds, 0.079% hits | activation, % at 11.4 µM | AID 504700 | PKA-R2B holoenzyme dissociation, Cy5-IP20 fluorescence polarization; R2B truncated from residue 108, S112A mutant; 0% DMSO only, 100% 113 µM cGMP | P22694+P31323;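 active = activation above a cutoff set at the mean over all compounds plus 3 SD, cut at about 18% in these data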;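 also: higher means more holoenzyme dissociation and a rise in polarization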
dFosB act-2 = delta FosB (mouse) homodimer activation. activation, % at 24.9 µM. 2,400 tested, under 10 active. purified delta FosB, TAMRA-CDK5 oligo fluorescence polarization; normalised: neutral wells 0, positive control 100. shares compounds with dFosB act-1;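 active = highest replicate activation at or above 34% and every replicate reaching that threshold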;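 also: higher polarization means more probe DNA bound by delta FosB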
R2B FP artifact = FP assay interference, PKA-R2B counter-screen; shares compounds with PKA-R2B act; FP artifact counterscreen, fluorescence polarization; activation, % at 11.4 µM; 270 compounds, 6% hits; AID 504796; in the data active = activation above about 20%;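 also: Cy5 labelled IP20 peptide probe with compound but no PKA protein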
PKA-R2B confirm = PKA-R2B complex activation, confirmation; shares compounds with PKA-R2B act; fluorescence polarization; activation, % at 11.4 µM; 270 compounds, 9% hits; AID 504797; in the data active = activation above about 19%
R1A FP artifact = fluorescence polarization artifact in PKA-R1A activator counter-screen; shares compounds with PKA-R1A activ; Cy5-IP20 peptide alone, fluorescence polarization artifact counterscreen; activation, % at 11.4 µM; 280 compounds, 7% hits;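 active = mean activation over triplicate runs exceeds the adjusted cutoff derived for the parent primary screen, cut at about 19% in these data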;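 also: no PKA protein present so any polarization rise reflects compound interference; higher means stronger polarization artifact and likely false positive in parent screen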
PKA-R1A act conf = confirmation of PKA-R1A complex activators; shares compounds with PKA-R1A activ; Cy5-IP20 fluorescence polarization, PKA-R1A holoenzyme dissociation; activation, % at 11.4 µM; 280 compounds, 9% hits;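 active = mean activation over replicate wells exceeds the adjusted hit threshold taken from the earlier primary screen, cut at about 20% in these data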
Each line names hits and unclear results; the compound was inactive in the other large screens (follow-up assays come after a bar, where shown).

CCC(=O)Nc1ccccc1N1CCN(c2ccc(F)cc2)CC1	PKA-R2B act 19 | R2B FP artifact inactive | PKA-R2B confirm inactive
CCOC(=O)N1CCN(Cc2nc3cc(NC(=O)c4cccs4)ccc3n2CC)CC1	none
C/C(=N/NC(=O)c1cccs1)c1ccc(NC(=O)COc2ccc(Cl)cc2)cc1	PKA-R1A activ 18.8, dFosB act-1 31.8 | dFosB act-2 inactive | R1A FP artifact inactive | PKA-R1A act conf inactive
CSc1nc2[nH]c(=O)n(O)c(=O)c2n1Cc1ccccc1	none (no result: NTR1 ag)
Cc1cc(C(=O)N2CCCC(Nc3ccccc3)C2)c2ccc(F)cc2n1 (centres undefined)	none (no result: CAL PDZ FP-2)
O=c1[nH]cnc2ncc(-c3ccc(O)cc3)nc12	PKA-R2B act 20.4 | R2B FP artifact inactive | PKA-R2B confirm inactive
O=S(=O)(Nc1ccccc1C(F)(F)F)c1ccc(-c2ccccn2)s1	none (no result: NTR1 ag)
NC(=O)c1ccc(NC(=O)COC(=O)CCN2C(=O)c3ccccc3C2=O)cc1	none (no result: CAL PDZ FP-2)
COc1cc2cc(CN(Cc3ccc4c(c3)OCO4)C(=O)c3ccco3)c(=O)[nH]c2cc1OC	PKA-R2B act 21 (no result: CAL PDZ FP-2) | R2B FP artifact inactive | PKA-R2B confirm inactive
CC(=O)N(c1ccc(Cl)cc1)c1nc(C)cc(C)c1C#N	PKA-R2B act 20 | R2B FP artifact inactive | PKA-R2B confirm inactive
COc1ccccc1NC(=O)Cn1nnc(C(=O)NCCc2ccccc2)c1N	dFosB act-1 39.7 | dFosB act-2 inactive
O=C(NNC1=Nc2cccc3cccc1c23)c1ccc(Br)cc1	none (no result: NTR1 ag, PKA-R1A activ, PKA-R2B act)
O=C(NC1CCCCC1)C12CC3CC(C1)CC(n1cncn1)(C3)C2	none
Cc1c(C)n(CC(O)CN2CCCCCC2)c2ccccc12 (centres undefined)	none
CCC(=O)c1ccc(OCC(=O)OCC(=O)c2cc(C)n(C)c2C)cc1	none
O=C(NC1CC1)c1ccc(F)cc1Cl	PKA-R2B act 23 | R2B FP artifact inactive | PKA-R2B confirm inactive
CCc1ccc(/C=C2\SC(=S)N(CCCC(=O)Nc3ccccn3)C2=O)cc1	none
COc1ccc2oc(C(=O)OCC(=O)Nc3ccc(NC(C)=O)cc3)c(C)c2c1	PKA-R1A activ 20.1, dFosB act-1 35.7, PKA-R2B act 24.7 | dFosB act-2 inactive | R2B FP artifact inactive | PKA-R2B confirm inactive | R1A FP artifact inactive | PKA-R1A act conf inactive
CC(=O)Nc1ccc(S(=O)(=O)NNC(=O)COc2cc(C)ccc2C(C)C)cc1	PKA-R2B act 20 | R2B FP artifact inactive | PKA-R2B confirm inactive
COCCOC(=O)c1c(NC(=O)CN2c3ccccc3CC2C)sc(C(N)=O)c1C (centres undefined)	none
COc1ccc(/C=C2\SC(=O)N(CC(=O)NNC(=O)c3ccccc3O)C2=O)cc1	dFosB act-1 66.5, PKA-R2B act 20.1 | dFosB act-2 inactive | R2B FP artifact inactive | PKA-R2B confirm 20.8
CCN(C(=O)CN1C(=O)S/C(=C\c2ccccc2OC)C1=O)C1CCS(=O)(=O)C1 (centres undefined)	none
CN(Cc1ccccc1C#N)S(=O)(=O)c1cccs1	none (no result: CAL PDZ FP-2)
CCN1CCCC1CN(Cc1cc2cc(C)ccc2[nH]c1=O)C(=O)Nc1ccccc1OC (centres undefined)	PKA-R2B act 19 | R2B FP artifact inactive | PKA-R2B confirm inactive
